Assay results from ChEMBL document CHEMBL2331265, “Physangulidine A, a withanolide from Physalis angulata, perturbs the cell cycle and induces cell death by apoptosis in prostate cancer cells” (2013).
Calls of active or inactive are those of the source. The rule behind the calls is not given here.

What was measured:
[1] = test system: DU-145; assay: Induction of apoptosis in human DU145 cells assessed as caspase-3 activation at 10 uM after 24 hrs by immunoblotting; assay type: functional, cell-based
Summary of the method: (§1)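 Cells treated with 10 μM compound or DMSO over a time course. Lysed in Tris/NaCl/EDTA/deoxycholate/IGEPAL buffer, pH 7.5, with protease and phosphatase inhibitors. Protein measured by BCA and equal amounts immunoblotted. Membranes blocked in 5% milk, then probed overnight at 4 °C with anti-PARP-1 (200 ng/mL; full length 116 kDa, cleaved 89 kDa) or anti-cleaved caspase-3 (1:1000). GAPDH loading control, chemiluminescent detection.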

[2] = test system: DU-145; assay: Inhibition of mitosis in human DU145 cells assessed as condensed chromosomes and mitotic spindles formation at 10 uM after 24 hrs by fluorescent microscopy; assay type: functional, cell-based
Summary of the method: (§2)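 DU145 plated at 2.5 × 10^4 on glass coverslips, 18 h. Then 10 μM compound for 24 or 48 h, or DMSO for 48 h. Fixed in 4% paraformaldehyde, permeabilized with 0.1% Triton X-100, blocked with 3% BSA. Stained with Alexa Fluor 488 anti-α-tubulin (60 min) and DAPI, then imaged by confocal microscopy for aberrant mitotic figures.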

[3] = test system: DU-145; assay: Induction of apoptosis in human DU145 cells assessed as PARP-1 cleavage at 10 uM after 48 to 72 hrs by immunoblotting; assay type: functional, cell-based; summary of the method: as §1
[4] = test system: DU-145; assay: Induction of apoptosis in human DU145 cells assessed as viable cells at 10 uM after 24 hrs using annexin V and propidium iodide staining by flow cytometric analysis relative to control; assay type: functional; settings: DU-145, 24 h, read-out: Activity
Summary of the method: (§3)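 DU145 plated at 2 × 10^5 per well and adhered 18 h. Then 5 or 10 μM compound, DMSO or untreated, for 24, 48 or 72 h. Trypsinized, PBS-washed, stained with annexin V-FITC plus propidium iodide. By flow cytometry, quadrants scored as viable, apoptotic (annexin+/PI−), necrotic (PI+ only) or late apoptotic/necrotic (double positive).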

[5] = test system: DU-145; assay: Induction of apoptosis in human DU145 cells assessed as early apoptotic cells at 10 uM after 24 hrs using annexin V and propidium iodide staining by flow cytometric analysis relative to control; assay type: functional; summary of the method: as §3
[6] = test system: PC-3; assay: Induction of apoptosis in human PC3 cells assessed as caspase-3 activation at 10 uM after 24 to 72 hrs by immunoblotting; assay type: functional, cell-based; summary of the method: as §1
[7] = test system: DU-145; assay: Induction of apoptosis in human DU145 cells assessed as necrotic cells at 10 uM after 72 hrs using annexin V and propidium iodide staining by flow cytometric analysis relative to control; assay type: functional; summary of the method: as §3
[8] = test system: DU-145; assay: Induction of apoptosis in human DU145 cells assessed as early apoptotic cells at 10 uM after 72 hrs using annexin V and propidium iodide staining by flow cytometric analysis relative to control; assay type: functional; summary of the method: as §3
[9] = test system: PC-3; assay: Induction of apoptosis in human PC3 cells assessed as DNA fragmentation formation at 10 uM after 48 to 72 hrs […]; assay type: functional, cell-based
Summary of the method: (§4)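 Cells (2 × 10^6, adherent plus floating) collected after 10 μM compound or DMSO. Lysed in 1% NP-40/EDTA/Tris, treated with RNase A (1 h, 37 °C) then proteinase K (1 h, 50 °C). Phenol–chloroform extracted, precipitated with isopropanol. Run on a 1.8% agarose gel, ethidium bromide stained, UV read for the oligonucleosomal DNA ladder.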

[10] = test system: DU-145; assay: Cell cycle arrest in human DU145 cells assessed as accumulation at G2/M phase at 10 uM after 24 hrs using propidium iodide staining by flow cytometry (reference value: 31%); assay type: functional
[11] = test system: DU-145; assay: Induction of apoptosis in human DU145 cells assessed as late apoptotic cells at 10 uM after 72 hrs using annexin V and propidium iodide staining by flow cytometric analysis relative to control; assay type: functional; summary of the method: as §3
[12] = test system: DU-145; assay: Induction of cell death in human DU145 cells at 10 uM after 72 hrs by trypan blue exclusion assay; assay type: functional
Summary of the method: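 DU145 left untreated, or given 10 μM compound or DMSO, for 72 h. All adherent and floating cells harvested, stained with trypan blue and counted at once. Result is % blue (nonviable) cells, mean of three independent experiments with standard error.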

[13] = test system: DU-145; assay: Inhibition of mitosis in human DU145 cells assessed as abnormal mitosis at 10 uM after 48 hrs by fluorescent microscopy; assay type: functional, cell-based; summary of the method: as §2
[14] = test system: DU-145; assay: Induction of apoptosis in human DU145 cells assessed as early apoptotic cells at 10 uM after 48 hrs using annexin V and propidium iodide staining by flow cytometric analysis relative to control; assay type: functional; summary of the method: as §3
[15] = test system: DU-145; assay: Induction of apoptosis in human DU145 cells using annexin V and propidium iodide staining at 5 uM after 72 hrs by flow cytometric analysis; assay type: functional; summary of the method: as §3
[16] = test system: DU-145; assay: Induction of apoptosis in human DU145 cells assessed as necrotic cells at 10 uM after 48 hrs using annexin V and propidium iodide staining by flow cytometric analysis relative to control; assay type: functional; summary of the method: as §3
[17] = test system: DU-145; assay: Induction of apoptosis in human DU145 cells assessed as viable cells at 10 uM after 72 hrs using annexin V and propidium iodide staining by flow cytometric analysis relative to control; assay type: functional; settings: DU-145, 72 h, read-out: Activity; summary of the method: as §3
[18] = test system: DU-145; assay: Cell cycle arrest in human DU145 cells assessed as accumulation at S phase at 10 uM after 48 hrs using propidium iodide staining by flow cytometry (reference value: 25%); assay type: functional
[19] = test system: DU-145; assay: Induction of apoptosis in human DU145 cells assessed as late apoptotic cells at 10 uM after 48 hrs using annexin V and propidium iodide staining by flow cytometric analysis relative to control; assay type: functional; summary of the method: as §3
[20] = test system: DU-145; assay: Induction of apoptosis in human DU145 cells assessed as viable cells at 10 uM after 48 hrs using annexin V and propidium iodide staining by flow cytometric analysis relative to control; assay type: functional; settings: DU-145, 48 h, read-out: Activity; summary of the method: as §3
[21] = test system: DU-145; assay: Cell cycle arrest in human DU145 cells assessed as accumulation at G1 phase at 10 uM after 48 hrs using propidium iodide staining by flow cytometry (reference value: 37%); assay type: functional
[22] = test system: DU-145; assay: Induction of apoptosis in human DU145 cells using annexin V and propidium iodide staining at 5 uM after 48 hrs by flow cytometric analysis; assay type: functional; summary of the method: as §3
[23] = test system: DU-145; assay: Cell cycle arrest in human DU145 cells assessed as accumulation at S phase at 10 uM after 24 hrs using propidium iodide staining by flow cytometry (reference value: 28%); assay type: functional
[24] = test system: PC-3; assay: Inhibition of colony formation in human PC3 cells at 2.5 to 10 uM after 10 days by clonogenic assay; assay type: functional, cell-based
Summary of the method: (§5)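 DU145 or PC3 plated at 3 × 10^2 per well and adhered 18 h. Then 2.5, 5 or 10 μM compound, DMSO or medium alone. Grown 10 days until colonies were visible. Colonies fixed in 4% paraformaldehyde and stained with 0.25% crystal violet in 25% methanol.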

[25] = test system: DU-145; assay: Induction of apoptosis in human DU145 cells assessed as late apoptotic cells at 10 uM after 24 hrs using annexin V and propidium iodide staining by flow cytometric analysis relative to control; assay type: functional; summary of the method: as §3
[26] = test system: DU-145; assay: Cell cycle arrest in human DU145 cells assessed as accumulation at G1 phase at 10 uM after 24 hrs using propidium iodide staining by flow cytometry (reference value: 39%); assay type: functional
[27] = test system: PC-3; assay: Antiproliferative activity against human PC3 cells at 10 uM; assay type: functional, cell-based
Summary of the method: (§6)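 DU145 in DMEM and PC3 in F-12K, each with 10% FBS and penicillin/streptomycin, at 37 °C, 5% CO2. Compound added directly to the medium. Antiproliferative activity read after three days of treatment.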

[28] = test system: DU-145; assay: Cell cycle arrest in human DU145 cells assessed as accumulation at G2/M phase at 10 uM after 48 hrs using propidium iodide staining by flow cytometry (reference value: 36%); assay type: functional
[29] = test system: DU-145; assay: Antiproliferative activity against human DU145 cells by SRB assay; assay type: functional
[30] = test system: DU-145; assay: Induction of apoptosis in human DU145 cells assessed as DNA fragmentation formation at 10 uM after 48 to 72 hrs […]; assay type: functional, cell-based; summary of the method: as §4
[31] = test system: DU-145; assay: Inhibition of colony formation in human DU145 cells at 2.5 to 10 uM after 10 days by clonogenic assay; assay type: functional, cell-based; summary of the method: as §5
[32] = test system: DU-145; assay: Induction of apoptosis in human DU145 cells assessed as necrotic cells at 10 uM after 24 hrs using annexin V and propidium iodide staining by flow cytometric analysis relative to control; assay type: functional; summary of the method: as §3
[33] = test system: DU-145; assay: Induction of apoptosis in human DU145 cells assessed as PARP-1 cleavage at 10 uM after 24 hrs by immunoblotting; assay type: functional, cell-based; summary of the method: as §1
[34] = test system: PC-3; assay: Induction of apoptosis in human PC3 cells assessed as PARP-1 cleavage at 10 uM after 24 to 72 hrs by immunoblotting; assay type: functional, cell-based; summary of the method: as §1
[35] = test system: DU-145; assay: Antiproliferative activity against human DU145 cells at 10 uM; assay type: functional, cell-based; summary of the method: as §6
[36] = test system: DU-145; assay: Induction of apoptosis in human DU145 cells using annexin V and propidium iodide staining at 5 uM after 24 hrs by flow cytometric analysis; assay type: functional; summary of the method: as §3
[37] = test system: DU-145; assay: Induction of apoptosis in human DU145 cells assessed as caspase-3 activation at 10 uM after 48 to 72 hrs by immunoblotting; assay type: functional, cell-based; summary of the method: as §1

`C[C@@H]1CC[C@H]2[C@H]3[C@H](O[C@]4([C@]5(O)CC6(C)C(=O)OC5C[C@@]6(C)O)CC[C@@]31O4)[C@H]1O[C@]13CC=CC(=O)[C@]23C` [PHYSANGULIDINE A] was tested, and the Activity [1] was “inactive”, the inhibition [2] was “Active” and the Activity [3] was “Active”. For the same compound, the viability at 10 µM [4] was 88.1%, the Activity [5] was 7.44% and the Activity [6] was “Active”. The Activity [7] was 0.308%, the Activity [8] was 46.4% and the Activity [9] was “Active”. The Activity [10] was 49%, the Activity [11] was 28.4% and the Activity [12] was 90%. The inhibition [13] was “Active”, the Activity [14] was 32.3% and the Activity [15] was 11.5%. It also gave an Activity [16] of 0.604%, a viability at 10 µM [17] of 24.9% and an Activity [18] of 12%. It also gave an Activity [19] of 13.9%, a viability at 10 µM [20] of 53.2% and an Activity [21] of 7%. For the same compound, the Activity [22] was 9.2%, the Activity [23] was 37% and the inhibition [24] was “Active”. The Activity [25] was 3.71%, the Activity [26] was 8% and the inhibition [27] was “Active”. For the same compound, the Activity [28] was 66%, the GI50 [29] was 3.6 µM and the Activity [30] was “Active”. The inhibition [31] was “Active”, the Activity [32] was 0.77% and the Activity [33] was “inactive”. The Activity [34] was “Active”, the inhibition [35] was “Active” and the Activity [36] was 5.2%. For the same compound, the Activity [37] was “Active”.
